The nature of assay [1]: Inhibition of recombinant p56 Lck tyrosine kinase expressed in insect cells. The gist of the method:
(§1)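 His-tagged recombinant Lck made in insect cells by baculovirus and purified on nickel affinity resin. Kinase buffer is 20 mM MOPS pH 7 with 10 mM MgCl2, and the test compound is present. It is stopped after 10 min with TCA/pyrophosphate then BSA. Enolase is precipitated at 4 °C, filtered and counted by scintillation.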

Assay [2] is described as follows: Inhibition of Human PBL (T cell) proliferation. It counts as functional. To be noted: Homo sapiens. The gist of the method:
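Normal human peripheral blood T cells are added with test compound and anti-CD28 (E.3) antibody to wells precoated with anti-CD3 mAb (G19-4). After 3 days [3H]-thymidine is added, and after further incubation the cells are harvested and incorporation is counted by scintillation.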

The nature of assay [3]: Binding affinity for recombinant p56 Lck tyrosine kinase expressed in insect cells. In a few lines:
as §1

One may read the IC50 as the concentration that inhibits the measured activity by half. Take `Cc1cccc(Cl)c1Nc1nc2cccnc2n2cncc12`: the IC50 in assay [1] came to 30 nM.
Take `COc1ccc2nc(Nc3c(C)cccc3Cl)c3cncn3c2n1`: the values for the IC50 in assay [1] and in assay [2] were 19 nM and 1800 nM, respectively.
`COc1cc2c(cc1NCCN(C)C)nc(Nc1c(C)cccc1Cl)c1cncn12` returned an IC50 in assay [2] of 194 nM.
As for `Cc1cccc(Cl)c1Nc1nc2ccc(N3CCCCC3)nc2n2cncc12`, the IC50 in assay [1] was 7 nM.
On to `Cc1cccc(Cl)c1Nc1nc2ccc(N(C)CCN(C)C)nc2n2cncc12`, for which, in assay [1], the IC50 stood at 71 nM.
As for `Cc1cccc(Cl)c1Nc1nc2ccc(N3CC[C@H](N)C3)nc2n2cncc12`, the IC50 was determined as 6 nM in assay [1] and 370 nM in assay [2].
As to `Cc1cccc(Cl)c1Nc1nc2ccc(N3CC[C@H](O)C3)nc2n2cncc12`, the results for the IC50 in assay [1] and in assay [2] were 4 nM and 340 nM, respectively.
Turning to `Cc1cccc(Cl)c1Nc1nc2ccc(N3CCOCC3)nc2n2cncc12`, the IC50 in assay [1] turned out to be 1 nM; in assay [2], 1900 nM.
In the case of `Cc1cccc(Cl)c1Nc1nc2ccc(N3C[C@@H](C)N[C@@H](C)C3)nc2n2cncc12`, the IC50 in assay [1] is 2 nM; in assay [2] it was 400 nM.
Take `Cc1cccc(Cl)c1Nc1nc2ccc(N3CCN[C@@H](CO)C3)nc2n2cncc12`: the IC50 in assay [1] came to 5 nM; in assay [2], 270 nM.
Take `Cc1cccc(Cl)c1Nc1nc2ccc(N(C)C[C@@H](O)CO)nc2n2cncc12`: the IC50 in assay [1] amounted to 7 nM; in assay [2] it was 300 nM.
As to `Cc1cccc(Cl)c1Nc1nc2ccc(N3C[C@H](O)[C@@H](O)C3)nc2n2cncc12`, the IC50 was 13 nM in assay [1] and more than 2000 nM in assay [2].
With `Cc1cccc(Cl)c1Nc1nc2ccncc2n2cncc12`, in assay [1], the IC50 was 1400 nM.
Turning to `Cc1cccc(Cl)c1Nc1nc2ccccc2n2cncc12`, the IC50 is 9 nM in assay [1] and 5000 nM in assay [2].
For `Cc1cccc(Cl)c1Nc1nc2ccc(NCCO)nc2n2cncc12`, in that order: 3 nM and 490 nM.
Take `Cc1cccc(Cl)c1Nc1nc2ccc(N3CCN(CCO)CC3)nc2n2cncc12`: the IC50 in assay [1] came out at 9 nM; in assay [2] it was 240 nM.
Consider `CC1=NN(C)C2C1N=C(Nc1c(C)cccc1Cl)c1cnc(C)n12` (configuration not stated), for which the IC50 in assay [1] was more than 780 nM.
Consider `Cc1cccc(Cl)c1Nc1nc2cc(N(C)CCN3CCOCC3)ncc2n2cncc12`, for which the IC50 in assay [1] is 103 nM.
With `Cc1cccc(C)c1Nc1nc2ncccc2n2cncc12`, in assay [1], the IC50 is 150 nM.
Turning to `Cc1cccc(Cl)c1Nc1nc2ccc(N3CCN(CCN(C)C)CC3)nc2n2cncc12`, the IC50 in assay [1] was 2 nM; in assay [2] it was 250 nM.
Consider `COc1ccc2c(c1)nc(Nc1c(C)cccc1Cl)c1cncn12`, for which the IC50 in assay [2] worked out at 2600 nM.
Turning to `Cc1cccc(Cl)c1Nc1nc2ccc(N(C)CCO)nc2n2cncc12`, the values for the IC50 in assay [1] and in assay [2] were 3 nM and 620 nM, respectively.
On to `Cc1cccc(Cl)c1Nc1nc2cc(N(C)CCN(C)C)ncc2n2cncc12`, for which, in assay [1], the IC50 was 240 nM.
In assay [2], `Brc1ccccc1Nc1nc2ccccc2n2cncc12` came in with an IC50 of 17000 nM.
As to `Cc1cccc(Cl)c1Nc1nc2ccc(N3CC[C@@H](O)C3)nc2n2cncc12`, the figures for the IC50 in assay [1] and in assay [2] were 8 nM and 730 nM, respectively.
Turning to `Cc1cccc(Cl)c1NC1=NC2N=CN(C)C2n2c1cnc2C` (configuration not stated), the IC50 in assay [1] is more than 780 nM.
As for `Cc1cccc(Cl)c1Nc1nc2cnc(N3C[C@@H](C)N[C@@H](C)C3)cc2n2cncc12`, in assay [1], the IC50 came out at 29 nM.
For `Cc1cccc(Cl)c1Nc1nc2ccc(N3C[C@@H](O)[C@H](O)C3)nc2n2cncc12`, the IC50 in assay [1] turned out to be 5 nM; in assay [2], 440 nM.
On to `Cc1cccc(Cl)c1Nc1nc2ncccc2n2cncc12`, for which, in assay [1], the IC50 turned out to be 90 nM.
Take `Cc1cccc(Cl)c1Nc1nc2ccc(N(C)C[C@H](O)CO)nc2n2cncc12`: the IC50 was determined as 13 nM in assay [1] and 630 nM in assay [2].
On the same counts, the results for `Cc1cccc(Cl)c1Nc1nc2ccc(N3CC[C@@H](N)C3)nc2n2cncc12` are 7 nM and 310 nM.
With `Cc1cccc(Cl)c1Nc1nc2ccc(N3CCN[C@H](C)C3)nc2n2cncc12`, the IC50 in assay [1] stood at 2 nM; in assay [2], 240 nM.
`Cc1cccc(Cl)c1Nc1nc2cc(N3CCNCC3)ncc2n2cncc12`: in assay [1], the IC50 worked out at 163 nM.
As for `COc1ncc2c(n1)nc(Nc1c(C)cccc1Cl)c1cncn12`, the IC50 in assay [1] was more than 780 nM.
Turning to `Cc1cccc(Cl)c1Nc1nc2ccc(N3CCCNCC3)nc2n2cncc12`, the IC50 is 6 nM in assay [1] and 540 nM in assay [2].
Regarding `Cc1cccc(Cl)c1Nc1nc2ccc(N3CCN(C)CC3)nc2n2cncc12`, the concentration for half-maximal inhibition (IC50) in assay [1] was 1 nM; in assay [2], 400 nM.
Take `Cc1cccc(Cl)c1Nc1nc2ccc(N3CCN[C@H](CO)C3)nc2n2cncc12`: the values for the IC50 in assay [1] and in assay [2] were 3 nM and 180 nM, respectively.
In turn, `COc1cc2nc(Nc3c(C)cccc3Cl)c3cncn3c2cc1OC` showed an IC50 in assay [2] of 670 nM.
Take `CCN(CC)c1ccc2nc(Nc3c(C)cccc3Cl)c3cncn3c2n1`: the results for the IC50 in assay [1] and in assay [2] were 2 nM and 2100 nM, respectively.
On the same counts, the results for `Cc1cccc(C)c1Nc1nc2ccc(N3CCNCC3)nc2n2cncc12` are 1 nM and 230 nM.
For the compound `Cc1cccc(Cl)c1Nc1nc2ccc(N(C)C)nc2n2cncc12`, the IC50 was found to be 1 nM in assay [1] and 1200 nM in assay [2]. Also, in assay [3], the Log IC50 turned out to be 3 µM.
Take `Cc1cccc(Cl)c1Nc1nc2ccc(Cl)nc2n2cncc12`: the IC50 in assay [1] was 25 nM.
Still for that read-out and setting: in the case of `Cc1cccc(Cl)c1Nc1nc2cnccc2n2cncc12` it was 77 nM.
As for `Cc1cccc(Cl)c1Nc1nc2ccc(-n3ccnc3)nc2n2cncc12`, the IC50 worked out at 5 nM in assay [1] and 470 nM in assay [2].
For `Cc1cccc(Cl)c1Nc1nc2ccc(N(CCO)CCO)nc2n2cncc12`, in that order: 4 nM and 620 nM.

Source of the values: ChEMBL document CHEMBL1138736, “Imidazoquinoxaline Src-family kinase p56Lck inhibitors: SAR, QSAR, and the discovery of (S)-N-(2-chloro-6-methylphenyl)-2-(3-methyl-1-piperazinyl)imidazo- [1,5-a]pyrido[3,2-e]pyrazin-6-amine (BMS-279700) as a potent and orally active inhibitor with excellent in vivo antiinflammatory activity” (J Med Chem, 2004).
